ChEMBL document CHEMBL2040734, “Benzothiazoles: search for anticancer agents” (2012)

Assays:
Type in all cases: functional
HCC 2998 [1] = experiment: Cytotoxicity against human HCC2998 cells assessed as cell growth at 10 uM after 48 hrs by sulforhodamine B assay; settings: HCC 2998, 48 h, read-out: Activity
Outline: (§1)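 Five-dose NCI panel run at 0.01, 0.1, 1, 10 and 100 µM. Cells were in RPMI 1640 with 5% FBS and 2 mM L-glutamine, seeded at 5000–40,000 cells/well and pre-incubated 24 h. Drug was diluted from a DMSO stock into medium with 50 µg/ml gentamicin. Exposure was 48 h at 37 °C, 5% CO2. Cells were fixed with cold TCA and stained with 0.4% SRB, read at 515 nm. Percent growth came from time-zero, control and test absorbances.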

UACC-257 = experiment: Cytotoxicity against human UACC257 cells assessed as cell growth at 10 uM after 48 hrs by sulforhodamine B assay; settings: UACC-257, 48 h, read-out: Activity
NCI/ADR-RES = experiment: Cytotoxicity against human NCI/ADR-RES cells assessed as cell growth at 1 uM after 48 hrs by sulforhodamine B assay; settings: read-out: Activity
HL-60(TB) [2] = experiment: Cytotoxicity against human HL-60(TB) cells assessed as cell growth at 0.01 uM after 48 hrs by sulforhodamine B assay; settings: HL-60, 48 h, read-out: Activity
Outline: (§2)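 NCI five-dose screen on the HL-60(TB) leukaemia line, grown in RPMI 1640 with 5% FBS and 2 mM L-glutamine and plated for 24 h before dosing. DMSO stocks were diluted in medium. Cells were exposed 48 h at 37 °C, then settled cells were fixed in 16% TCA (final) and stained with SRB, absorbance 515 nm. Percent growth = (Ti−Tz)/(C−Tz)×100, or (Ti−Tz)/Tz×100 when Ti<Tz.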

RXF 393 = experiment: Cytotoxicity against human RXF393 cells assessed as cell growth at 0.1 uM after 48 hrs by sulforhodamine B assay; settings: RXF 393, 48 h, read-out: Activity
Malme-3M = experiment: Cytotoxicity against human MALME-3M cells assessed as cell growth at 100 uM after 48 hrs by sulforhodamine B assay; settings: read-out: Activity
786-0 = experiment: Cytotoxicity against human 786-0 cells assessed as cell growth at 100 uM after 48 hrs by sulforhodamine B assay; settings: 786-0, 48 h, read-out: Activity
Outline: (§3)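 NCI-60 five-dose screen. Cells were grown in RPMI 1640 with 5% FBS and 2 mM L-glutamine and preincubated 24 h. Compound (DMSO stock) was tested at 0.01, 0.1, 1, 10 and 100 µM for 48 h at 37 °C. Cells were fixed in situ with cold TCA (final 10%) and stained with 0.4% SRB. A515 was read, and percent growth was calculated against time-zero and control plates.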

TK-10 = experiment: Cytotoxicity against human TK10 cells assessed as cell growth at 0.1 uM after 48 hrs by sulforhodamine B assay; settings: TK-10, 48 h, read-out: Activity
EKVX [3] = experiment: Cytotoxicity against human EKVX cells assessed as cell growth at 10 '-5 M after 48 hrs by sulforhodamine B assay; settings: read-out: Activity
Outline: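 Primary one-dose screen across the NCI 60-line panel at 10 µM. Cells were grown in RPMI 1640 with 5% FBS and 2 mM L-glutamine and held 24 h before drug. Drug was diluted from a DMSO concentrate. Exposure was 48 h at 37 °C, 5% CO2. Cells were fixed with TCA and stained with SRB, with absorbance read at 515 nm. Percent growth was calculated against time-zero and untreated control.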

A549 = experiment: Cytotoxicity against human A549 cells assessed as cell growth at 0.1 uM after 48 hrs by sulforhodamine B assay; settings: A549, 48 h, read-out: Activity; outline: as §3
BT-549 = experiment: Cytotoxicity against human BT549 cells assessed as cell growth at 0.1 uM after 48 hrs by sulforhodamine B assay; settings: BT-549, 48 h, read-out: Activity; outline: as §3
KM12 = experiment: Growth inhibition of human KM12 cells after 48 hrs by sulforhodamine B assay; settings: KM12, 48 h; for CC50: read-out: LC50 (the source's name)
Outline: (§4)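 Adherent NCI-60 lines were grown in RPMI 1640 with 5% FBS and 2 mM L-glutamine, plated at 5000–40,000 cells/well and preincubated 24 h. They were then exposed to five concentrations (0.01–100 µM, from a DMSO stock) for 48 h at 37 °C, 5% CO2. Cells were fixed with cold TCA (10% final, 60 min, 4 °C) and stained with 0.4% SRB. Dye was solubilized in 10 mM Tris base and A515 read. GI50 was derived from time-zero, control and treated absorbances.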

M14 = experiment: Cytotoxicity against human M14 cells assessed as cell growth at 10 uM after 48 hrs by sulforhodamine B assay; settings: M14, 48 h, read-out: Activity
UO-31 = experiment: Cytotoxicity against human UO31 cells assessed as cell growth at 100 uM after 48 hrs by sulforhodamine B assay; settings: UO-31, 48 h, read-out: Activity
NCI-H322M = experiment: Cytotoxicity against human NCI-H322M cells assessed as cell growth at 10 '-5 M after 48 hrs by sulforhodamine B assay; settings: read-out: Activity
NCI-H522 = experiment: Cytotoxicity against human NCI-H522 cells assessed as cell growth at 10 '-5 M after 48 hrs by sulforhodamine B assay; settings: NCI-H522, 48 h, read-out: Activity
SK-OV-3 = experiment: Cytotoxicity against human SKOV3 cells assessed as cell growth at 10 '-5 M after 48 hrs by sulforhodamine B assay; settings: SK-OV-3, 48 h, read-out: Activity
HL-60(TB) [4] = experiment: Cytotoxicity against human HL-60(TB) cells assessed as cell growth at 100 uM after 48 hrs by sulforhodamine B assay; settings: HL-60, 48 h, read-out: Activity; outline: as §2
HCC 2998 [5] = experiment: Cytotoxicity against human HCC2998 cells assessed as cell growth at 0.01 uM after 48 hrs by sulforhodamine B assay; settings: HCC 2998, 48 h, read-out: Activity; outline: as §1
EKVX [6] = experiment: Growth inhibition of human EKVX cells after 48 hrs by sulforhodamine B assay; outline: as §4
SF-295 = experiment: Cytotoxicity against human SF295 cells assessed as cell growth at 10 '-5 M after 48 hrs by sulforhodamine B assay; settings: SF-295, 48 h, read-out: Activity
SK-MEL-2 = experiment: Cytotoxicity against human SK-MEL-2 cells assessed as cell growth at 0.1 uM after 48 hrs by sulforhodamine B assay; settings: SK-MEL-2, 48 h, read-out: Activity
HT-29 = experiment: Cytotoxicity against human HT-29 cells assessed as cell growth at 0.01 uM after 48 hrs by sulforhodamine B assay; settings: HT-29, 48 h, read-out: Activity; outline: as §1
SN12C = experiment: Cytotoxicity against human SN12C cells assessed as cell growth at 10 uM after 48 hrs by sulforhodamine B assay; settings: read-out: Activity
SNB-75 = experiment: Cytotoxicity against human SNB75 cells assessed as cell growth at 10 uM after 48 hrs by sulforhodamine B assay; settings: SNB-75, 48 h, read-out: Activity
DU-145 = experiment: Cytotoxicity against human DU145 cells assessed as cell growth at 100 uM after 48 hrs by sulforhodamine B assay; settings: DU-145, 48 h, read-out: Activity; outline: as §1

Cc1ccc2nc(Nc3c(C)cccc3C)sc2c1
growth at 10 µM (HCC 2998 [1]): 53%
growth at 10 µM (UACC-257): 70%
growth at 1 µM (NCI/ADR-RES): 40%
growth at 0.01 µM (HL-60(TB) [2]): 107%
growth at 0.1 µM (RXF 393): 85%
growth at 100 µM (Malme-3M): 53%
growth at 100 µM (786-0): 60%
growth at 0.1 µM (TK-10): 94%
growth at 10 µM (EKVX [3]): 54.1%
growth at 0.1 µM (A549): 108%
growth at 0.1 µM (BT-549): 99%
GI50 (KM12): 1550 nM
TGI (KM12): > 100000 nM
CC50 (KM12): > 100000 nM
growth at 10 µM (M14): 42%
growth at 100 µM (UO-31): 80%
growth at 10 µM (NCI-H322M): 71%
growth at 10 µM (NCI-H522): 19.7%
growth at 10 µM (SK-OV-3): 47.1%
growth at 100 µM (HL-60(TB) [4]): 53%
growth at 0.01 µM (HCC 2998 [5]): 97%
LC50 (EKVX [6]): > 100000 nM
TGI (EKVX [6]): > 100000 nM
growth at 10 µM (SF-295): 18.9%
growth at 0.1 µM (SK-MEL-2): 99%
growth at 0.01 µM (HT-29): 98%
growth at 10 µM (SN12C): 36%
growth at 10 µM (SNB-75): 36%
growth at 100 µM (DU-145): 65%

Clc1cccc(Cl)c1Nc1nc2cccc(Cl)c2s1
growth at 10 µM (HCC 2998 [1]): -88%
growth at 10 µM (UACC-257): -71%
growth at 1 µM (NCI/ADR-RES): 36%
growth at 0.01 µM (HL-60(TB) [2]): 104%
growth at 0.1 µM (RXF 393): 73%
growth at 100 µM (Malme-3M): -84%
growth at 100 µM (786-0): -90%
growth at 0.1 µM (TK-10): 94%
growth at 10 µM (EKVX [3]): -7.99%
growth at 0.1 µM (A549): 99%
growth at 0.1 µM (BT-549): 101%
GI50 (KM12): 1200 nM
TGI (KM12): 2480 nM
CC50 (KM12): 5150 nM
growth at 10 µM (M14): -68%
growth at 100 µM (UO-31): -62%
growth at 10 µM (NCI-H322M): 9.8%
growth at 10 µM (NCI-H522): -64%
growth at 10 µM (SK-OV-3): 6.87%
growth at 100 µM (HL-60(TB) [4]): -57%
growth at 0.01 µM (HCC 2998 [5]): 92%
GI50 (EKVX [6]): 299 nM
LC50 (EKVX [6]): 4260 nM
TGI (EKVX [6]): 1400 nM
growth at 10 µM (SF-295): -45.1%
growth at 0.1 µM (SK-MEL-2): 88%
growth at 0.01 µM (HT-29): 100%
growth at 10 µM (SN12C): -94%
growth at 10 µM (SNB-75): -32%
growth at 100 µM (DU-145): -85%
